Most compounds without a hit are left out; they make up all but 1.9% or so of the library.
MC4R antagonist: blocks human MC4R cAMP signaling; 360,000 tested, 0.48% active; inhibition, % at 6.5 µM; P32245; MC4R-expressing cells, MTII-stimulated cAMP, LANCE TR-FRET;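 active = inhibition above its plate's cutoff, the mean of tested wells on that plate plus 3 SD, cut at about 29% in these data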
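Test system: U2OS cells stably expressing human melanocortin 4 receptor (MC4R); also added: Melanotan II challenge; compound: 6.5 µM single dose; timing: 30-min compound preincubation, 1-h Melanotan II challenge, 1-h detection, room temperature; signal: Eu-cAMP/anti-cAMP TR-FRET, emission 671 nm; repeats: one well per compound, no replicates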
NOD2 RIPK2 PPI: blocks binding of human NOD2 to RIPK2 | O43353 | CHO BLA complementation NOD2-RIPK2, CCF4 ratio | inhibition, % at 4.98 µM | 360,000 tested, 0.38% active | AID 624267; in the data active = inhibition above about 21%
TLR9-MyD88 inh: TLR9-MyD88 interaction inhibition; AID 504734; inhibition, % at 4.98 µM; 340,000 tested, 0.21% active; CHO BLA complementation TLR9-MyD88, CCF4 FRET ratio;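 active = inhibition above the mean over all tested compounds plus 3 SD, cut at about 21% in these data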
MC4R barr agon: human MC4R agonism via beta-arrestin. P32245. U2OS MC4R beta-arrestin complementation, luminescence; percent of melanotan II response, DMSO zero. 360,000 tested, 0.98% active. activation, % at 8.9 µM;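 active = activation above a per-plate cutoff, the mean activation of sample wells on that plate plus 3 SD, cut at about 8% in these data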
TLR4 MyD88 comp: TLR4-MyD88 interaction inhibition in cells. O00206+Q99836. HeLa CL3-4 TLR4/MyD88 BLA complementation, FRET ratio. inhibition, % at 8.4 µM. 200,000 tested, 0.18% active; in the data active = inhibition above about 25%
NTR1 ag: agonists of human neurotensin receptor NTR1 | P30989 | NTR1-U2OS beta-arrestin-GFP spot imaging, agonist mode | activation, % at 20 µM | 330,000 tested, 0.17% active;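 active = activation at or above 40% of the spot to cytoplasm intensity ratio, with at least 20 cells analyzed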
NTR1 ag conf: confirmation of agonists of human NTR1; 480 tested, 38% active; activation, % at 20 µM; NTR1-U2OS beta-arrestin-GFP translocation imaging; shares compounds with NTR1 ag;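 active = mean activation at 20 µM of at least 40%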
cAMP nonselect: nonselective cAMP signaling inhibitor, MC4R antagonist counter-screen; shares compounds with MC4R antagonist; parental U2OS, forskolin cAMP, LANCE TR-FRET; inhibition, % at 6.5 µM; 1,600 tested, 26% active;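 active = mean inhibition over triplicates above the low-control well mean plus 3 SD, set per campaign, cut at about 13% in these data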;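 note: signal is single emission at 671 nm which falls as cellular cAMP rises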
MC4R cAMP antag: human MC4R cAMP antagonism confirmation | shares compounds with MC4R antagonist | MC4R-expressing cells, MTII-stimulated cAMP, TR-FRET | inhibition, % at 6.5 µM | 1,600 tested, 27% active | AID 602195; in the data active = inhibition above about 29%
Hits are given with their value; . = inactive; / = no result shown.

SMILES	MC4R antagonist	NOD2 RIPK2 PPI	TLR9-MyD88 inh	MC4R barr agon	TLR4 MyD88 comp	NTR1 ag	NTR1 ag conf	others
Cc1cccc(C)c1NC(=O)CN1C(=O)CCSc2ccc(S(=O)(=O)N3CCCC3)cc21	.	.	.	.	/	.	/
Cc1ccc2c(Cl)cc(Cl)c(OCC(=O)NCc3ccco3)c2n1	/	/	/	/	.	/	/
CCCCNC(=O)C1(C)CCCCN1C(=O)c1cccs1 (stereo not drawn)	.	.	/	.	/	/	/
O=C(NCCc1ccccc1)C(c1cccs1)N(C(=O)CCl)c1ccc(Cl)cc1 (stereo not drawn)	30.5	.	.	34.5	.	69.7	61.2	cAMP nonselect=.;MC4R cAMP antag=30.8
C[C@@H]1CN([C@@H](C)CO)C(=O)c2cccc(NC(=O)Nc3ccc4c(c3)OCO4)c2O[C@H]1CN(C)S(=O)(=O)c1cn(C)cn1	.	.	.	.	/	.	/
O=C(Nc1ccc(Cl)c(Cl)c1)Nc1nc(-c2ccccc2)cs1	.	.	.	.	.	47.1	.
O=C(CNc1ccccc1Cl)N/N=C1\CCCc2ccccc21	.	.	.	.	.	.	/
CCCCn1c(N)c(N(CCOC)C(=O)CN(C)S(=O)(=O)c2ccc(F)cc2)c(=O)[nH]c1=O	.	.	.	.	/	.	/
CC(=O)Nc1cc(-c2cccc(NS(C)(=O)=O)c2)cn2c(-c3cccc(C(C)=O)c3)cnc12	.	.	/	.	/	/	/
CCCCN1C(=O)C(CC(=O)NC2CCCC2)CC(C(=O)N(C(C)C)C(C)C)=C1C (stereo not drawn)	.	.	.	.	/	/	/
COc1ccc(Cl)cc1S(=O)(=O)NCc1nc2nc(C)cc(C)n2n1	.	.	.	.	/	.	/
COC(=O)COc1ccc(NC(=O)Cn2nc(-c3ccccc3)c3ccccc3c2=O)cc1	29.1	.	.	.	.	60.7	.	cAMP nonselect=18.7;MC4R cAMP antag=37.8
CCCCNc1c(-c2ccc(OC)c(Sc3ccc(OC)cc3)c2)nc2ccccn12	46.2	.	.	.	/	55.8	71.0	cAMP nonselect=.;MC4R cAMP antag=.
CCCOc1ccc(C(=O)c2ccccc2C(=O)OC2CCOC2=O)cc1OCCC (stereo not drawn)	30.5	.	.	.	/	44.5	46.5	cAMP nonselect=.;MC4R cAMP antag=.
COc1ccc(NC(=O)[C@H](Cc2c[nH]c3ccccc23)NC(=O)[C@@H]2Cc3ccccc3CN2)cc1	.	.	.	.	/	.	/
CCOc1cc(N(CC)CC)ccc1/C=C(/C#N)c1nc2ccccc2[nH]1	.	.	.	.	.	.	/
N#Cc1ccc(Nc2nc(-c3ccc(O)cc3O)cs2)cc1C(F)(F)F	.	.	.	19.8	/	40.8	69.9
OC(CNCCc1ccc(Cl)cc1)COc1cc(Cl)ccc1Cl (stereo not drawn)	.	.	.	29.9	/	40.9	.
Cc1cc(=O)[nH]c(SCc2cccc3cccnc23)n1	.	.	.	.	.	.	/
CC1=CC2=NC(=O)/C(=C\c3cccn3CCOc3cccc(C)c3)C(=N)N2O1	.	.	.	.	.	.	/
CC1(C(=O)NS(=O)(=O)c2ccc(Cl)s2)CCN1C(=O)Cc1ccc(-c2ccccc2)cc1 (stereo not drawn)	.	.	/	.	/	/	/
CCOc1c(OC(C)=O)ccc(/C=C/c2ccc3cccc(OC)c3n2)c1[N+](=O)[O-]	.	.	.	.	.	42.1	.
COc1cccc(C2c3cc4c(cc3OC(C)(N3CCCC3)C2C)OCO4)c1O (stereo not drawn)	.	.	.	.	/	/	/
O=c1[nH]c(=O)n(Cc2ccco2)c2c1C(C(F)(F)F)(C(F)(F)F)N=C(CCC1CCCCC1)N2	.	.	.	.	.	45.6	.
Nc1ccccc1C#CC(=O)c1ccccc1	54.0	.	.	.	/	71.2	82.7	cAMP nonselect=25.9;MC4R cAMP antag=52.1
SMILES	MC4R antagonist	NOD2 RIPK2 PPI	TLR9-MyD88 inh	MC4R barr agon	TLR4 MyD88 comp	NTR1 ag	NTR1 ag conf	others
CCC(C)Sc1cccc(-c2nc3ccccn3c2NCc2ccccc2)c1 (stereo not drawn)	.	.	.	.	/	40.3	.
COc1ccc(C(=O)n2nc(-c3ccco3)nc2N)cc1	.	.	.	.	.	52.4	.
Cc1noc(C(F)(F)F)c1C(=O)NNC(=O)c1ccccc1	.	.	.	.	/	.	/
Cc1cccc(NC(=O)c2cccc(NC(=O)c3ccco3)c2)c1	.	.	.	.	/	/	/
CNc1ncc(C(=O)c2ccc(Br)cc2)s1	.	.	.	.	.	.	/
O=C(c1cccc(F)c1)N1CCN(C(=O)c2cc3ncc(Br)cn3n2)CC1	.	.	.	.	.	.	/
O=[N+]([O-])c1cc(C(F)(F)F)ccc1NCCNC(=S)Nc1ccc(Cl)cc1	.	.	.	.	.	41.1	.
Cn1cccc1/C=N/NC(=O)Cc1ccccc1	.	.	.	.	/	.	/
Cc1cc(N/N=C/c2ccccc2O)nc(-c2ccccc2O)n1	.	.	.	.	.	62.9	.
Cc1ccc2nc(-c3ccc(NC(=O)C(C)Sc4nncs4)cc3)sc2c1 (stereo not drawn)	43.1	.	.	.	/	48.6	.	cAMP nonselect=.;MC4R cAMP antag=.
Cc1ccc(-n2ncc3c(N4CCN(c5ccccc5)CC4)ncnc32)c(C)c1	.	.	.	.	.	61.9	60.9
Oc1ccc(-c2cc(-c3ccc(O)cc3)nc(-c3ccccc3)n2)cc1	.	.	.	.	/	52.5	57.3
Cc1cc(O)ccc1C1(c2ccc(O)cc2C)OC(=O)c2ccccc21	.	.	.	.	.	.	/
COc1cccc(-c2csc(NC(=O)Nc3ccccc3)n2)c1	.	.	.	.	/	72.5	.
CCCC1=[N+](CC(=O)c2ccc(Br)cc2)CCn2cccc21	.	.	.	.	/	.	/
COc1ccc(C(C(=O)NCc2ccccc2)n2c(-c3ccncc3)nc3ccccc32)cc1 (stereo not drawn)	/	.	/	/	/	/	/
CC(C)(C)OC(=O)[C@H](Cc1ccccc1)NC(=O)c1nc[nH]c1C(=O)NC1CCN(C(=O)OC(C)(C)C)CC1	37.2	.	.	.	.	44.9	.	cAMP nonselect=.;MC4R cAMP antag=.
Cc1c(NC(=O)c2cc(-c3ccccc3)nc3ccccc23)c(=O)n(-c2ccccc2)n1C	.	.	.	.	/	.	/
